Experimental findings from ChEMBL document CHEMBL1155247, “SAR and biological evaluation of SEN12333/WAY-317538: Novel alpha 7 nicotinic acetylcholine receptor agonist” (Bioorg Med Chem, 2009) are described below.

Each structure is given as a SMILES string. The source made the active and inactive calls. The rule behind the calls is not given here.

Data set [1] addresses T1, Neuronal acetylcholine receptor subunit alpha-7 (Rattus norvegicus, UniProt Q05941). In words: Agonist activity at rat alpha7 nAChR expressed in rat GH4C1 cells assessed as calcium flux by FLIPR assay. It counts as functional, cell-based, GH4-C1. Summed up: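 GH4C1 cells stably expressing rat α7, 1 × 10^5 cells/well, cultured 24 h. Loaded 40 min at 37 °C with 4 µM Fluo-4-AM in HBSS-20 mM HEPES pH 7.4 with probenecid. FLIPR calcium flux read after first compound addition (1 min at 1 s, then every 30 s for 10 min). MAX–MIN signal normalized to positive control; EC50 by sigmoidal variable-slope fit.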
(Calcium assays in cells follow changes in intracellular calcium, usually with a dye or a luminescent sensor.)

Data set [2] addresses Histamine H3 receptor (Homo sapiens) (UniProt Q9Y5N1). Put plainly: Binding affinity to histamine H3 receptor expressed in HEK293 cells at 10 uM. It counts as cell-based.
Data set [3] addresses T1, Neuronal acetylcholine receptor subunit alpha-7. In words: Displacement of [3H]epibatidine from rat alpha7 nAChR expressed in rat GH4C1 cells. It counts as cell-based, GH4-C1. Summed up: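 Membranes from GH4C1 cells expressing rat α7 were incubated with 5 nM [3H]-epibatidine in 50 mM HEPES pH 7.4 with KCl, NaCl and MgCl2, for 1 h at 23 °C. Nonspecific binding defined with 300 µM nicotine. Bound ligand separated by GF/B filtration with five washes in ice-cold buffer.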

Data set [4] addresses Neuronal acetylcholine receptor subunit alpha-7 (Rattus norvegicus) (UniProt Q05941). Put plainly: (§1) Activity at rat alpha7 nAChR expressed in rat GH4C1 cells by patch clamp technique. It is filed as cell-based. The note with it: GH4-C1. Summed up:
(§2)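 GH4C1 cells stably expressing rat α7 were pretreated with 0.5 mM Na-butyrate for 2 days. Whole-cell clamp at −60 mV; pipette contained K-gluconate, EGTA, ATP. Agonist or acetylcholine applied by fast perfusion in HBSS + 10 mM HEPES as 500 ms pulses at 10 s intervals, sampled at 1 kHz. Peak amplitude and charge measured; EC50 from concentration–response curves.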

Data set [5] deals with T1, Neuronal acetylcholine receptor subunit alpha-7. Described as §1. It is filed as cell-based, GH4-C1. Summed up: as §2
Data set [6] concerns the target Acetylcholine receptor; alpha1/beta1/delta/gamma (Homo sapiens) (UniProt P02708+P07510+P11230+Q07001). In words: Activity at alpha-1-beta-1-gamma-delta nAChR in human TE671 cells assessed as effect on membrane potential by FLIPR assay. It is filed as cell-based. The note with it: TE-671. Summed up:
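TE671 rhabdomyosarcoma cells, as endogenous muscle nAChR, were plated at 5 × 10^4 cells/well 24 h before assay. Loaded with membrane-potential dye in HBSS for 60 min at rt, then read on FLIPR with 10 s baseline before compound addition. First-addition signal taken as SUM of fluorescence, normalized to 1 µM epibatidine. EC50 from sigmoidal variable-slope fit.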

Data set [7] has as its target Neuronal acetylcholine receptor; alpha4/beta2 (Homo sapiens) (UniProt P17787+P43681). In words: Inhibition of alpha4beta2 nAChR at 10 uM. It counts as protein-complex assay.
The target in data set [8] is hERG (KCNH2) (Homo sapiens, UniProt Q12809). Put plainly: Inhibition of human ERG expressed in CHO cells at 1 uM. It counts as cell-based. The conditions noted are these: CHO cells expressing human ERG.
Sequence of hERG (KCNH2) (Q12809 whole entry): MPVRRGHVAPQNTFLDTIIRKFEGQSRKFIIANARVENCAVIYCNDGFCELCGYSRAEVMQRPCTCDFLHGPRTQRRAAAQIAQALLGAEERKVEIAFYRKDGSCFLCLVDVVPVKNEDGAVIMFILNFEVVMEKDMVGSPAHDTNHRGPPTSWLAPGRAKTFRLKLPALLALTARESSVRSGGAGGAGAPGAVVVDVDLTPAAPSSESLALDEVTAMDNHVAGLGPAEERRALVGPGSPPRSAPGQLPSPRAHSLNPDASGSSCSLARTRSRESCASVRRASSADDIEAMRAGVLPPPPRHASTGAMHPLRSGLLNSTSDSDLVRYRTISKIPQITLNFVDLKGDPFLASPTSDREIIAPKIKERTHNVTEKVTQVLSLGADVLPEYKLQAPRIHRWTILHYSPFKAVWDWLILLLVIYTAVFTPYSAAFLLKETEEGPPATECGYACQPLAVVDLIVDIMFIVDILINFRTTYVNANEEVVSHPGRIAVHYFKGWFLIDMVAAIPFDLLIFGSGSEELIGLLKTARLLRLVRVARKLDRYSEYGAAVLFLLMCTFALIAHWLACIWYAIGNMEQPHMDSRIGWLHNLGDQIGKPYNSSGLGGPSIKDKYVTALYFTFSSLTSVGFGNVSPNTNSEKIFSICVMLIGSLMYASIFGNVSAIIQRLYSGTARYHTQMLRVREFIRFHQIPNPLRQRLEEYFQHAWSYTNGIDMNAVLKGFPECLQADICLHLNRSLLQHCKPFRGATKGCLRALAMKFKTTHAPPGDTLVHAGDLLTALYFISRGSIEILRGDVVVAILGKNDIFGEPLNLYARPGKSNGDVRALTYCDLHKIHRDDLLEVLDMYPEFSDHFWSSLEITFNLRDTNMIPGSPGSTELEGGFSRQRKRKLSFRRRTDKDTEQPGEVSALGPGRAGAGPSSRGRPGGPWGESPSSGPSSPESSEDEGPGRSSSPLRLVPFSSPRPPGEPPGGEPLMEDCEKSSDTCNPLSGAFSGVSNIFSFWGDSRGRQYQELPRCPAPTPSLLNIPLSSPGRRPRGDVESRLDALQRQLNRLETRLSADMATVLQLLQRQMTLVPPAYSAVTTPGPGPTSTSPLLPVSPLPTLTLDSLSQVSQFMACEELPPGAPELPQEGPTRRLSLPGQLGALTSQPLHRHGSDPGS
Data set [9] can be described thus: Cmax in Wistar rat at 10 mg/kg, ip. Also on record: dose 10 mg/kg, route intraperitoneal. The conditions noted are these: in vivo. It counts as ADME, organism-based. Summed up: (§3)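 Male Wistar rats, 6–8 weeks, 200–250 g, given a single 10 mg/kg ip dose at time 0. Plasma and brain were sampled at 0, 0.5, 1 and 3 h. Plasma was protein-precipitated with acetonitrile containing internal standard. Brain was homogenized and extracted with methanol. Analysis by LC–MS/MS; detection limits 1 ng/mL plasma and 10 ng/g brain.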

Data set [10] is described as follows: Half life in Wistar rat at 10 mg/kg, ip. It is filed as ADME, organism-based. Also on record: dose 10 mg/kg, route intraperitoneal. The note with it: in vivo. Summed up:
as §3

The subject of data set [11] is Rattus norvegicus. Put plainly: AUC (last) in Wistar rat at 10 mg/kg, ip. The note with it: in vivo. Also on record: time 0 - last, dose 10 mg/kg, route intraperitoneal. It counts as ADME, organism-based, Plasma. Summed up:
as §3

Data set [12] can be described thus: Ratio of drug level from brain to plasma in Wistar rat at 10 mg/kg, ip. It counts as ADME, organism-based. Also on record: dose 10 mg/kg, route intraperitoneal. Summed up: as §3
Data set [13] in a line: Oral bioavailability in Wistar rat. It is filed as ADME, organism-based. The note with it: in vivo.
Data set [14] deals with Rattus norvegicus. Put plainly: Inhibition of scopolamine-induced immediate working memory deficit in Wistar rat at 1 to 10 mg/kg, ip after 48 hrs by novel-object recognition test. It is filed as functional, organism-based.
The target of data set [15] is T2, 5-hydroxytryptamine receptor 3A (Homo sapiens) (UniProt P46098).
T2 sequence (whole entry): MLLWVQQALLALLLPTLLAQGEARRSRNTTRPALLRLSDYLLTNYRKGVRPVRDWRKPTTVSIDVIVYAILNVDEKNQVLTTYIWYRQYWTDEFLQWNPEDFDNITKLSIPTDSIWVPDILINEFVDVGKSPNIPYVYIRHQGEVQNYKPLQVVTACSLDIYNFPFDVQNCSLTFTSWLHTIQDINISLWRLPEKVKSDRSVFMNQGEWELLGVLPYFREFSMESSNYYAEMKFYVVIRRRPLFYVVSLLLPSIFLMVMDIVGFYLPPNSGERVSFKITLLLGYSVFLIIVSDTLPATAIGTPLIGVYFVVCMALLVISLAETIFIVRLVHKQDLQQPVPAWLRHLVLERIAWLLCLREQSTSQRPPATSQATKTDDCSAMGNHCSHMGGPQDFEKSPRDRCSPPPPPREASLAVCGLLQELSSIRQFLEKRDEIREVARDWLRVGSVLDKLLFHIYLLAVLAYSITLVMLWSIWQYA
Put plainly: Activity at human 5HT3 receptor expressed in human HEK293 cells assessed as calcium flux by FLIPR assay.

The test system of data set [16] is Rattus norvegicus. Put plainly: Inhibition of MK-801-induced immediate working memory deficit in Long Evans rat at 1 to 10 mg/kg, ip after 48 hrs by novel-object recognition test.
Data set [17] concerns Rattus norvegicus. Put plainly: Cognitive enhancing effect in Wistar rat assessed as minimized spontaneous decay of episodic memory at 3 mg/kg, ip after 24 hrs by novel-object recognition test.

T1 sequence (Q05941 whole entry): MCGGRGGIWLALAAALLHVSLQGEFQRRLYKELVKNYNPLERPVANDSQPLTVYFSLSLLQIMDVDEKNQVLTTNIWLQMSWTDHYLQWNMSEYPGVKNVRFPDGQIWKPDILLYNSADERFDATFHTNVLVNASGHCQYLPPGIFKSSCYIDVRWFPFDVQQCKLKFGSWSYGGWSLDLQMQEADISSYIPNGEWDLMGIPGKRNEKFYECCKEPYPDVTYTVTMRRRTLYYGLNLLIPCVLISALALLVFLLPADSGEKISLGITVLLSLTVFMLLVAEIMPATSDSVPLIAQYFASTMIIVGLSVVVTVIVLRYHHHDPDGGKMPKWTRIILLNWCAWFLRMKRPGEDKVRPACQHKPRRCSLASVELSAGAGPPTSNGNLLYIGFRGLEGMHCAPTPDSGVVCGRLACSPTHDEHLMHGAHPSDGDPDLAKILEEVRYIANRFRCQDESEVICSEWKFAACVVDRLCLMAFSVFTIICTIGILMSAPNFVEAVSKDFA
Sequence of Neuronal acetylcholine receptor subunit alpha-7 (Rattus norvegicus) (Q05941 whole entry, the tested form may be a part): as the sequence (Q05941 whole entry) above
Sequence of Histamine H3 receptor (Homo sapiens) (Q9Y5N1 whole entry): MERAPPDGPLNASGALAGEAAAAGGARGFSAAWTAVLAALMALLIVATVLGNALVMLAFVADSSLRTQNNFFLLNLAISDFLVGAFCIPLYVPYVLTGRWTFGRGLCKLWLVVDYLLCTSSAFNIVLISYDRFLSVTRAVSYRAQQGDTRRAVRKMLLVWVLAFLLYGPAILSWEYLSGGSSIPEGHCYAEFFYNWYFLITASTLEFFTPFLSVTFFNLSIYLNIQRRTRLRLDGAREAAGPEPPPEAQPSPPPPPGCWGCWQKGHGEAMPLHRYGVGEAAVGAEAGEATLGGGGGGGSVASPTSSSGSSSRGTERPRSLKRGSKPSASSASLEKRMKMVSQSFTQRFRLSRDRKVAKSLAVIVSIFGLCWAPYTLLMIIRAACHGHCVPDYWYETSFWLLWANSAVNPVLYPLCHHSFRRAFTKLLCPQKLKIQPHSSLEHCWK

As for `CC(=O)c1cccc(-c2ccc(NC(=O)CCCCN3CCCCC3)cc2)c1`, the half-maximal effective concentration (EC50) (usually the concentration giving half of the maximal effect) in data set [1] came to 990 nM.

On to `CC(C)Oc1ccccc1-c1ccc(NC(=O)CCCCN2CCCCC2)cc1`, for which, in [1], the concentration for a half-maximal effect (EC50) amounted to 240 nM.

For `COc1ccc(N2CCN(CCCCNC(=O)c3ccc(-c4ccccn4)cc3)CC2)c(OC)c1`, the concentration for a half-maximal effect (EC50) in data set [1] is 2840 nM.

Take `O=C(CCCCN1CCCCC1)Nc1ccc2ncccc2c1`: the half-maximal effective concentration (EC50) in [1] stood at 5070 nM.

Regarding `CCN(CC)C(=O)C1CCCN(CCCCC(=O)Nc2ccc(-c3cccnc3)cc2)C1` (stereo not drawn), the EC50 in data set [1] was > 30000 nM.

Regarding `COc1ccc(N2CCN(CCCCNC(=O)c3ccc([N+](=O)[O-])cc3)CC2)c(OC)c1`, in [1], the EC50 is > 30000 nM.

As for `O=C(CCCCN1CCCCC1)Nc1ccc(Br)cc1`, the 50% effective concentration (EC50) in [1] was determined as 1350 nM.

On to `Cl.O=C(CCCCN1CCOCC1)Nc1ccc(-c2cccnc2)cc1`, for which the EC50 in data set [1] came out at 1650 nM; in data set [5], 12000 nM. The result in [2] and in data set [17] was Active. In data set [3], the inhibition constant (Ki) – broadly, a measure of affinity in units of concentration, obtained from inhibition or displacement – came to 260 nM. Further, the Emax (in general, the greatest response seen or fitted, relative to the assay's reference) in data set [4] worked out at 88%. In addition, the result in data set [6] was inactive. Besides, the inhibition (as a rule, the drop in the measured response relative to a control, in per cent) in [7] came out at 45%. The inhibition at 1 µM in [8] amounted to 6%. Besides, the peak concentration (Cmax) (usually the maximum level reached in the sampled fluid or tissue) in [9] stood at 244 ng/mL. In addition, the half-life (as a rule, how long it takes for the measured level to halve) in [10] is 48 min. Further, in data set [11], the exposure (AUC) (commonly the area under the concentration-time curve, a measure of exposure) worked out at 347 ng·h/mL. Also, in [12], the Kp (commonly the ratio of the level in a tissue or fluid to that in plasma or blood) was 2.5. In addition, the bioavailability (in general, dose-corrected exposure relative to a reference, in per cent) in data set [13] was found to be 57%. Besides, the inhibition result in data set [14] and in [16] was “Active” each time. In addition, in [15], the Selectivity ratio result was “inactive”.

Take `COc1ccc(N2CCN(CCCCNC(=O)c3ccc(-c4ccccc4OC)cc3)CC2)c(OC)c1`: the 50% effective concentration (EC50) in data set [1] was found to be 2910 nM.

With `O=C(CCCCN1CCCCC1)Nc1cccc(Br)c1`, in data set [1], the concentration for a half-maximal effect (EC50) was 2070 nM.

Turning to `O=C(CCCCN1CCCCCC1)Nc1ccc(-c2cccnc2)cc1`, the concentration giving a half-maximal response (EC50) in [1] was 540 nM.

Take `COc1ccc(N2CCN(CCCCNC(=O)c3ccc(-c4ccccc4C)cc3)CC2)c(OC)c1`: in [1], the concentration for a half-maximal effect (EC50) was 5770 nM.

For `NC(=O)c1cccc(-c2ccc(NC(=O)CCCCN3CCCCC3)cc2)c1`, the concentration giving a half-maximal response (EC50) in data set [1] is 90 nM.

`CC(=O)Nc1cccc(-c2ccc(NC(=O)CCCCN3CCCCC3)cc2)c1`: the EC50 in [1] was 120 nM.

As for `COc1ccc(N2CCN(CCCCNC(=O)c3ccc(-c4ccccc4Cl)cc3)CC2)c(OC)c1`, in data set [1], the EC50 was 3110 nM.

On to `O=C(CCCCN1CCCCC1)Nc1ccc(-c2cccnc2)cc1`, for which the EC50 in [1] was found to be 530 nM.

As to `CC(=O)N1CCCN(CCCCC(=O)Nc2ccc(-c3cccnc3)cc2)CC1`, the half-maximal effective concentration (EC50) in [1] was determined as 2660 nM.

On to `CN(CCCCC(=O)Nc1ccc(-c2cccnc2)cc1)CCc1ccccn1`, for which, in data set [1], the EC50 came to 3270 nM.

Turning to `COc1ccc(N2CCN(CCCCNC(=O)c3ccc(-c4ccccc4F)cc3)CC2)c(OC)c1`, in data set [1], the concentration giving a half-maximal response (EC50) worked out at 6030 nM.

As to `CN1CCN(CCCCC(=O)Nc2ccc(-c3cccnc3)cc2)CC1`, the EC50 in data set [1] was 3560 nM.

For `CC(=O)N1CCN(CCCCC(=O)Nc2ccc(-c3cccnc3)cc2)CC1`, the concentration giving a half-maximal response (EC50) in data set [1] came out at 2780 nM.

Regarding `COc1ccc(N2CCN(CCCCNC(=O)c3ccc(-c4ccccc4)cc3)CC2)c(OC)c1`, the concentration for a half-maximal effect (EC50) in data set [1] is > 30000 nM.

For the compound `Cc1cccc(NC(=O)CCCCN2CCCCC2)c1`, the EC50 in [1] was > 30000 nM.

Consider `COc1ccccc1N1CCN(CCCCC(=O)Nc2ccc(-c3cccnc3)cc2)CC1`, for which, in data set [1], the EC50 was 2470 nM.

As to `O=C(CCCCN1CCCCC1)Nc1ccc2c(c1)OCO2`, the concentration for a half-maximal effect (EC50) in [1] was 10900 nM.

Turning to `O=C(CCCCN1CCCCC1)Nc1ccc(-c2ccc(F)cc2F)cc1`, the concentration giving a half-maximal response (EC50) in data set [1] came out at 160 nM.

In the case of `COc1ccc(N2CCN(CCCCNC(=O)c3ccc(Br)cc3)CC2)c(OC)c1`, the EC50 in [1] is > 30000 nM.
